Experimental data as given in ChEMBL document CHEMBL4385626, “SAR optimization studies on modified salicylamides as a potential treatment for acute myeloid leukemia through inhibition of the CREB pathway” (Bioorg Med Chem Lett, 2019).

Experiments:
Type in all cases: functional, cell-based
HL-60 = experiment: Cytotoxicity against human HL60 cells incubated for 3 days by CellTiter-Glo luminescent assay; settings: HL-60, 72 h
Summary of the method: (§1)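 CellTiter-Glo viability read-out on leukemia cell lines. IC50 reported as the average of triplicates.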

KG-1 = experiment: Cytotoxicity against human KG1 cells incubated for 3 days by CellTiter-Glo luminescent assay; settings: KG-1, 72 h; summary of the method: as §1
NALM-6 = experiment: Cytotoxicity against human NALM6 cells incubated for 3 days by CellTiter-Glo luminescent assay; settings: NALM-6, 72 h; summary of the method: as §1
Jurkat = experiment: Cytotoxicity against human Jurkat cells incubated for 3 days by CellTiter-Glo luminescent assay; settings: 72 h; summary of the method: as §1

SMILES	IC50 (HL-60) [nM]	IC50 (KG-1) [nM]	IC50 (NALM-6) [nM]	IC50 (Jurkat) [nM]
N#Cc1ccc(NC(=O)c2cc(-c3cccnc3)ccc2O)cc1	7960	8330		
O=C(Nc1ccc(Cl)c(C(F)(F)F)c1)c1cc(F)ccc1O	600	540	970	530
Cc1cccc(O)c1C(=O)Nc1ccc(C#N)cc1	6860	7940		
O=C(Nc1ccc(C(F)(F)F)cc1)c1cc(Cl)c(-c2ccccc2)cc1O	490	770	800	1160
O=C(Nc1ccc(C(F)(F)F)cc1)c1cc(Cl)ccc1O	510	740	1210	710
N#Cc1ccc(NC(=O)c2ccc(F)cc2O)cc1	1380	3150		
N#Cc1ccc(NC(=O)c2c(O)cccc2F)cc1	> 10000	> 10000		
N#Cc1ccc(NC(=O)c2cc(Br)c(-c3ccccc3)cc2O)cc1	700	850		
O=C(Nc1cc(C(F)(F)F)cc(C(F)(F)F)c1)c1cc(F)ccc1O	320	470	620	500
N#Cc1ccc(NC(=O)c2cc(C(F)(F)F)ccc2O)cc1	3120	4810		
O=C(Nc1ccc(C(F)(F)F)cc1)c1cc(Br)c(-c2ccccc2)cc1O	540	400	1000	740
N#Cc1ccc(NC(=O)c2ccc(Br)cc2O)cc1	1210	1450		
CS(=O)(=O)Nc1ccc(Cl)cc1C(=O)Nc1ccc(C#N)cc1	> 10000	> 10000		
N#Cc1ccc(NC(=O)c2cc(-c3ccccc3)ccc2O)cc1	1350	1300		
N#Cc1ccc(NC(=O)c2cc(Cl)ccc2O)c(Cl)c1	500	860	730	620
O=C(Nc1cc(C(F)(F)F)cc(C(F)(F)F)c1)c1ccc(Br)cc1O	270	830	1200	930
COc1cc2ccccc2cc1C(=O)Nc1ccc(C#N)cc1	> 10000	> 10000		
N#Cc1ccc(NC(=O)c2c(O)ccc3ccccc23)cc1	4430	3760		
O=C(Nc1ccc(Cl)cc1Cl)c1cc(F)ccc1O	890	850	1620	880
O=C(Nc1ccccc1)c1cc(F)ccc1O	> 10000	> 10000		
N#Cc1ccc(NS(=O)(=O)c2cc(F)ccc2O)cc1	> 10000	> 10000		
O=C(Nc1ccc(C(F)(F)F)cc1)c1ccc(Br)cc1O	360	340	690	500
Cc1cc(C#N)ccc1NC(=O)c1ccc2cccnc2c1O	710	3240	230	270
O=C(Nc1cccc(C(F)(F)F)c1)c1cc(F)ccc1O	970	1010	1800	840
O=C(Nc1cc(Cl)cc(Cl)c1)c1cc(F)ccc1O	600	780	1440	710
O=C(Nc1ccc(OC(F)(F)F)cc1)c1cc(F)ccc1O	850	780	1210	810

SMILES	IC50 (HL-60) [nM]	IC50 (KG-1) [nM]	IC50 (NALM-6) [nM]	IC50 (Jurkat) [nM]
O=C(Nc1cc(C(F)(F)F)cc(C(F)(F)F)c1)c1cc(Cl)c(-c2ccccc2)cc1O	790	430	560	540
O=C(Nc1ccc(C(F)(F)F)cc1)c1ccc2cccnc2c1O	680	3510	380	550
N#Cc1ccc(CC(=O)c2cc(F)ccc2O)cc1	> 10000	> 10000		
O=C(Nc1ccc(Br)c(Cl)c1)c1cc(F)ccc1O	600	670	1250	860
N#Cc1ccc(NC(=O)c2ccc[nH]c2=O)cc1	> 10000	> 10000		
O=C(Nc1ccc(Cl)c(Cl)c1)c1cc(F)ccc1O	660	760	1370	670
N#Cc1ccc(NC(=O)c2cccc3cc[nH]c23)cc1	> 10000	> 10000		
Cc1ccc(C(=O)Nc2ccc(C#N)cc2)c(O)c1	2420	2560		
O=C(Nc1ccc(Cl)c(Br)c1)c1cc(Cl)ccc1O	780	680	3070	1350
O=C(Nc1ccc(C(F)(F)F)cc1)c1cc(Br)c(F)cc1O	450	820	1300	880
CC(=O)Oc1cc2ccccc2cc1C(=O)Nc1ccc(C#N)cc1	1690	1700		
O=C(Nc1ccc(C(F)(F)F)cc1)c1ccc(Cl)cc1O	630	580	1180	670
O=C(Nc1ccc([N+](=O)[O-])cc1)c1cc(F)ccc1O	520	1100	2080	940
N#Cc1ccc(NC(=O)c2cc(Cl)c(-c3ccccc3)cc2O)cc1	520	480		
CN(C(=O)c1cc(F)ccc1O)c1ccc(C#N)cc1	> 10000	> 10000		
N#Cc1cccc(NC(=O)c2cc(F)ccc2O)c1	7750	9100		
O=C(Nc1cccc(OC(F)(F)F)c1)c1cc(F)ccc1O	730	830	1370	700
O=C(Nc1ccc(OC(F)(F)F)cc1Cl)c1cc(Cl)ccc1O	650	620	1350	880
N#Cc1ccc(NC(=O)c2ccc(Cl)cc2O)cc1	1300	1920		
COc1cccc(C(=O)Nc2ccc(C#N)cc2)c1O	> 10000	> 10000		
O=C(Nc1ccc(C(F)(F)F)cc1)c1cc(Br)ccc1O	580	610	1090	620
Cc1ccc(O)c(C(=O)Nc2ccc(C#N)cc2)c1	3920	3370		
N#Cc1ccc(NC(=O)c2cc(Cc3ccccc3)ccc2O)cc1	1740	1930		
O=C(Nc1ccc(OC(F)(F)F)c(Cl)c1)c1cc(Cl)ccc1O	450	460	1050	840
N#Cc1ccc(Nc2n[nH]c3ccccc23)cc1	> 10000	> 10000		
O=C(Nc1ccc(C(F)(F)F)cc1)c1cc(F)ccc1O	490	1700	2090	580

SMILES	IC50 (HL-60) [nM]	IC50 (KG-1) [nM]	IC50 (NALM-6) [nM]	IC50 (Jurkat) [nM]
N#Cc1ccc(NC(=O)c2ccc(-c3ccccc3)cc2O)cc1	700	410		
N#Cc1ccc(NC(=O)c2ccc(-c3cccnc3)cc2O)cc1	6660	7940		
N#Cc1ccc(NC(=O)c2ccc3cccnc3c2O)c(Cl)c1	910	3670	420	550
O=C(Nc1ccc(OC(F)(F)F)c(Cl)c1)c1ccc(C(F)(F)F)cc1O	380	640	950	790
N#Cc1ccc(NC(=O)c2ccc3ccccc3c2O)cc1	3410	2720		
N#Cc1ccc(NC(=O)c2ccc(C(F)(F)F)cc2O)cc1	1030	1440		
N#Cc1cc(Cl)ccc1NC(=O)c1ccc2cccnc2c1O	790	3540	280	170
O=C(Nc1ccc(C(F)(F)F)c(Cl)c1)c1cc(Cl)ccc1O	460	450	1220	690
O=C(Nc1cc(F)cc(F)c1)c1ccc2cccnc2c1O	510	3340	310	430
Cc1cccc(C(=O)Nc2ccc(C#N)cc2)c1O	> 10000	8980		
O=C(Nc1ccc(Cl)cc1Cl)c1ccc2cccnc2c1O	610	3560	450	430
O=C(Nc1cc(C(F)(F)F)cc(C(F)(F)F)c1)c1cc(Cl)ccc1O [IMD-0354]	160	500	630	480
O=C(Nc1cc(C(F)(F)F)cc(C(F)(F)F)c1)c1cc(Br)c(F)cc1O	250	510	950	700
COc1ccc(C(=O)Nc2ccc(C#N)cc2)c(O)c1	5470	5430		
N#Cc1ccc(NC(=O)c2ccc(-c3ccncc3)cc2O)cc1	7090	8840		
O=C(Nc1ccc(C(F)(F)F)cc1)c1ccc(C(F)(F)F)cc1O	380	780	1120	820
O=C(Nc1ccc(C(F)(F)F)cc1)c1ccc(F)cc1O	680	740	1530	800
N#Cc1ccc(NC(=O)c2cccc(Br)c2O)cc1	2910	3260		
N#Cc1ccc(NC(=O)c2cc(F)ccc2O)cc1	1420	2670		
O=C(Nc1cc(C(F)(F)F)cc(C(F)(F)F)c1)c1cc(Cl)c(F)cc1O	430	470	2130	730
N#Cc1ccc(NC(=O)c2cccc(F)c2O)cc1	5390	9690		
N#Cc1ccc(NC(=O)c2ccccc2O)cc1	4620	5370		
N#Cc1ccc(NC(=O)c2cc(-c3ccncc3)ccc2O)cc1	5410	7990		
N#Cc1ccc(NC(=O)c2cc(Br)c3cccnc3c2O)cc1	330		210	230
N#Cc1ccc2nc(-c3ccccc3O)[nH]c2c1	> 10000	> 10000		
